Values joined by “and” are separate entries in the source; they are usually repeats but may differ in a detail not shown here. Identical values can stand only once.
What was measured:
Format in all cases: functional
Mus musculus [1] = species on record: Mus musculus; assay: In vitro cytotoxic T-Lymphocyte (CTL) activity relative to interleukin 2 was obtained at a concentration of 10 e -5 M(+ represents 21 - 40% of interleukin 2)
Procedure, shortened: (§1)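 Splenocytes from 6- to 8-week-old female C57BL/6 and irradiated (3000 rads) DBA/2 mice, 10⁷ cells, were cultured together in RPMI 1640 with 10% FCS. Culture ran 120 h at 37 °C in 5% CO₂, with [³H]thymidine pulse of an aliquot. Percent specific lysis was scaled to IL 2 (taken as 100%) and scored 0 to ++++ in 20% bands.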

Mus musculus [2] = species on record: Mus musculus; assay: In vitro cytotoxic T-Lymphocyte (CTL) activity relative to interleukin 2 was obtained at a concentration of 10 e -7 M(++ represents 41 - 60% of interleukin 2); procedure, shortened: as §1
Mus musculus [3] = species on record: Mus musculus; assay: In vitro cytotoxic T-Lymphocyte (CTL) activity relative to interleukin 2 was obtained at a concentration of 10 e […](++ represents 41 - 60% of interleukin 2); procedure, shortened: as §1
Mus musculus [4] = assay: In vivo blood immunophenotyping (CD4+CD45+ cells) assay was performed by injecting 0 mg/Kg of compound intraperitoneally in mice
Procedure, shortened: (§2)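 Female 6- to 8-week-old C57BL/6 mice were dosed ip once daily for one, four or nine consecutive days, drug in physiological saline. For single dosing, groups of seven were used. Blood and spleen cells were ACK-lysed (pH 7.3, 5 min) and PBS-washed, then stained 45 min on ice with FITC/PE surface-marker antibodies. Cells were fixed in 1% paraformaldehyde and read by flow cytometry as relative subset percentages.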

Mus musculus [5] = assay: In vivo blood immunophenotyping (CD4+CD45+ cells) assay was performed by injecting 100 mg/Kg of compound intraperitoneally in mice; procedure, shortened: as §2
Mus musculus [6] = assay: In vivo blood immunophenotyping (CD4+CD45+ cells) assay was performed by injecting 25 mg/Kg of compound intraperitoneally in mice; procedure, shortened: as §2
Mus musculus [7] = assay: In vivo blood immunophenotyping (CD4+CD45+ cells) assay was performed by injecting 50 mg/Kg of compound intraperitoneally in mice; procedure, shortened: as §2
Mus musculus [8] = assay: In vivo spleen immunophenotyping (TCR cells) assay was performed by injecting 25 mg/Kg of compound intraperitoneally in mice; procedure, shortened: as §2
Mus musculus [9] = assay: In vivo spleen immunophenotyping (TCR cells) assay was performed by injecting 50 mg/Kg of compound intraperitoneally in mice; procedure, shortened: as §2
Mus musculus [10] = assay: In vivo immunophenotyping (CD4-CD8- cells) assay was performed by injecting 25 mg/Kg of compound intraperitoneally in mice and blood is collected; procedure, shortened: as §2
Mus musculus [11] = assay: In vivo immunophenotyping (CD4-CD8- cells) assay was performed by injecting 50 mg/Kg of compound intraperitoneally in mice and blood is collected; procedure, shortened: as §2
Mus musculus [12] = assay: In vivo spleen immunophenotyping (CD8+CD45+ cells) assay was performed by injecting 0 mg/Kg of compound intraperitoneally in mice; procedure, shortened: as §2
Mus musculus [13] = assay: In vivo spleen immunophenotyping (CD8+CD45+ cells) assay was performed by injecting 100 mg/Kg of compound intraperitoneally in mice; procedure, shortened: as §2
Mus musculus [14] = assay: In vivo spleen immunophenotyping (CD8+CD45+ cells) assay was performed by injecting 25 mg/Kg of compound intraperitoneally in mice; procedure, shortened: as §2
Mus musculus [15] = assay: In vivo spleen immunophenotyping (CD8+CD45+ cells) assay was performed by injecting 50 mg/Kg of compound intraperitoneally in mice; procedure, shortened: as §2
Mus musculus [16] = assay: In vivo spleen immunophenotyping (Ly5 cells) assay was performed by injecting 0 mg/Kg of compound intraperitoneally in mice; procedure, shortened: as §2
Mus musculus [17] = assay: In vivo spleen immunophenotyping (Ly5 cells) assay was performed by injecting 25 mg/Kg of compound intraperitoneally in mice; procedure, shortened: as §2
Mus musculus [18] = assay: In vivo spleen immunophenotyping (Ly5 cells) assay was performed by injecting 50 mg/Kg of compound intraperitoneally in mice; procedure, shortened: as §2
Mus musculus [19] = assay: In vivo spleen immunophenotyping (TCR cells) assay was performed by injecting 0 mg/Kg of compound intraperitoneally in mice; procedure, shortened: as §2
Mus musculus [20] = assay: In vivo blood immunophenotyping (CD4-CD11b+ cells) assay was performed by injecting 0 mg/Kg of compound intraperitoneally in mice; procedure, shortened: as §2
Mus musculus [21] = assay: In vivo blood immunophenotyping (CD4-CD11b+ cells) assay was performed by injecting 25 mg/Kg of compound intraperitoneally in mice; procedure, shortened: as §2
Mus musculus [22] = assay: In vivo blood immunophenotyping (CD4-CD11b+ cells) assay was performed by injecting 50 mg/Kg of compound intraperitoneally in mice; procedure, shortened: as §2
Mus musculus [23] = assay: In vivo blood immunophenotyping (CD8+CD45+ cells) assay was performed by injecting 0 mg/Kg of compound intraperitoneally in mice; procedure, shortened: as §2
Mus musculus [24] = assay: In vivo blood immunophenotyping (CD8+CD45+ cells) assay was performed by injecting 100 mg/Kg of compound intraperitoneally in mice; procedure, shortened: as §2
Mus musculus [25] = assay: In vivo blood immunophenotyping (CD8+CD45+ cells) assay was performed by injecting 25 mg/Kg of compound intraperitoneally in mice; procedure, shortened: as §2
Mus musculus [26] = assay: In vivo blood immunophenotyping (CD8+CD45+ cells) assay was performed by injecting 50 mg/Kg of compound intraperitoneally in mice; procedure, shortened: as §2
Mus musculus [27] = assay: In vivo blood immunophenotyping (NK+CD3+ cells) assay was performed by injecting 0 mg/Kg of compound intraperitoneally in mice; procedure, shortened: as §2
Mus musculus [28] = assay: In vivo blood immunophenotyping (NK+CD3+ cells) assay was performed by injecting 25 mg/Kg of compound intraperitoneally in mice; procedure, shortened: as §2
Mus musculus [29] = assay: In vivo blood immunophenotyping (NK+CD3+ cells) assay was performed by injecting 50 mg/Kg of compound intraperitoneally in mice; procedure, shortened: as §2
Mus musculus [30] = assay: In vivo blood immunophenotyping (NK+CD3- cells) assay was performed by injecting 0 mg/Kg of compound intraperitoneally in mice; procedure, shortened: as §2
Mus musculus [31] = assay: In vivo blood immunophenotyping (NK+CD3- cells) assay was performed by injecting 25 mg/Kg of compound intraperitoneally in mice; procedure, shortened: as §2
Mus musculus [32] = assay: In vivo blood immunophenotyping (NK+CD3- cells) assay was performed by injecting 50 mg/Kg of compound intraperitoneally in mice; procedure, shortened: as §2
Mus musculus [33] = assay: In vivo immunophenotyping (CD4+ cells) assay was performed by injecting 0 mg/Kg of compound intraperitoneally in mice and blood is collected; procedure, shortened: as §2
Mus musculus [34] = assay: In vivo immunophenotyping (CD4-CD8- cells) assay was performed by injecting 0 mg/Kg of compound intraperitoneally in mice and blood is collected; procedure, shortened: as §2
Mus musculus [35] = assay: In vivo immunophenotyping (CD4-CD8- cells) assay was performed by injecting 100 mg/Kg of compound intraperitoneally in mice and blood is collected; procedure, shortened: as §2
Mus musculus [36] = species on record: Mus musculus; assay: In vitro cytotoxic T-Lymphocyte (CTL) activity relative to interleukin 2 was obtained at a concentration of 10 e -7 M(+ represents 21 - 40% of interleukin 2); procedure, shortened: as §1
Mus musculus [37] = species on record: Mus musculus; assay: In vitro cytotoxic T-Lymphocyte (CTL) activity relative to interleukin 2 was obtained at a concentration of 10 e -7 M(++ +represents 61 - 80% of interleukin 2); procedure, shortened: as §1
Mus musculus [38] = species on record: Mus musculus; assay: In vitro cytotoxic T-Lymphocyte (CTL) activity relative to interleukin 2 was obtained at a concentration of 10 e -7 M (++ represents 41 - 60% of interleukin 2); procedure, shortened: as §1
Mus musculus [39] = species on record: Mus musculus; assay: In vitro cytotoxic T-Lymphocyte (CTL) activity relative to interleukin 2 was obtained at a concentration of 10 e -7 M(++ represents 21 - 40% of interleukin 2); details: in the assay text read “+ represents” for “++ represents”; procedure, shortened: as §1
Mus musculus [40] = species on record: Mus musculus; assay: In vitro cytotoxic T-Lymphocyte (CTL) activity relative to interleukin 2 was obtained at a concentration of 10 e -9 M(++ represents 41 - 60% of interleukin 2); procedure, shortened: as §1
Mus musculus [41] = species on record: Mus musculus; assay: In vitro cytotoxic T-Lymphocyte (CTL) activity relative to interleukin 2 was obtained at a concentration of 10 e -7 M(++++ represents 81 - 100% of interleukin 2); procedure, shortened: as §1
Mus musculus [42] = species on record: Mus musculus; assay: In vitro cytotoxic T-Lymphocyte (CTL) activity relative to interleukin 2 was obtained at a concentration of 10 e -5 M(++ represents 41 - 60% of interleukin 2); procedure, shortened: as §1
Mus musculus [43] = species on record: Mus musculus; assay: In vitro cytotoxic T-Lymphocyte (CTL) activity relative to interleukin 2 was obtained at a concentration of 10 e -5 M (+ represents 21 - 40% of interleukin 2); procedure, shortened: as §1

CN(C)c1ncnc2c1ncn2C[C@H]1CC[C@@H](COC(=O)N[C@@H](CCCNC(=N)N)C(=O)O)CC1
CTL activity (Mus musculus [1]): 21 - 40% of interleukin 2

N=C(N)NCCC[C@@H](NC(=O)OCCCCCn1cnc2c(O)ncnc21)C(=O)O
CTL activity (Mus musculus [2]): 41 - 60% of interleukin 2

CN(C)c1ncnc2c1ncn2CCCCCOC(=O)NC(CCCNC(N)=O)C(=O)O (stereo not drawn)
CTL activity (Mus musculus [1]): 21 - 40% of interleukin 2

CN(C)c1ncnc2c1ncn2CCCCCO
CTL activity (Mus musculus [3]): 41 - 60% of interleukin 2

CC1CN1c1ncnc2c1ncn2CCCCCOC(=O)N[C@@H](CCCNC(=N)N)C(=O)O (stereo partly drawn)
CTL activity (Mus musculus [2]): 41 - 60% of interleukin 2

CN(C)c1ncnc2c1ncn2CCCCCOC(=O)N[C@@H](CCCNC(=N)N)C(=O)O [BCH-1393]
Mean (Mus musculus [4]): 17.5 | Mean (Mus musculus [5]): 20.6 | Mean (Mus musculus [6]): 18.5 | Mean (Mus musculus [7]): 22.1 | Mean (Mus musculus [8]): 39.8 | Mean (Mus musculus [9]): 45.1 | Mean (Mus musculus [10]): 70.7 | Mean (Mus musculus [11]): 74.7 | Mean (Mus musculus [12]): 7.81 | Mean (Mus musculus [13]): 9.13 | Mean (Mus musculus [14]): 7.46 | Mean (Mus musculus [15]): 8.92 | Mean (Mus musculus [16]): 55.5 | Mean (Mus musculus [17]): 54.1 | Mean (Mus musculus [18]): 50.4 | Mean (Mus musculus [19]): 38.9 | Mean (Mus musculus [20]): 9.6 | Mean (Mus musculus [21]): 13.7 | Mean (Mus musculus [22]): 9.68 | Mean (Mus musculus [23]): 8.25 and 6.9 | Mean (Mus musculus [24]): 9.96 | Mean (Mus musculus [25]): 11.7 and 8.39 | Mean (Mus musculus [26]): 10.1 and 9.06 | Mean (Mus musculus [27]): 3.43 | Mean (Mus musculus [28]): 5.84 | Mean (Mus musculus [29]): 3.25 | Mean (Mus musculus [30]): 6.01 | Mean (Mus musculus [31]): 5.9 | Mean (Mus musculus [32]): 8.14 | Mean (Mus musculus [33]): 20.9 and 8.1 | Mean (Mus musculus [34]): 65.9 | Mean (Mus musculus [35]): 82.1

N=C(N)NCCCC(NC(=O)OCCCCCn1cnc2c(N)ncnc21)C(=O)O (single isomer, unassigned)
CTL activity (Mus musculus [36]): 21 - 40% of interleukin 2 | CTL activity (Mus musculus [37]): +

CN(C)c1ncnc2c1ncn2CCCCCOC(=O)CCN
CTL activity (Mus musculus [2]): 41 - 60% of interleukin 2

CN(C)c1ncnc2c1ncn2CCSCCOC(=O)NC(CCCNC(=N)N)C(=O)O (single isomer, unassigned)
CTL activity (Mus musculus [38]): 41 - 60% of interleukin 2

N=C(N)NCCC[C@H](NC(=O)OCCCCCn1cnc2c(NC3CC3)ncnc21)C(=O)O
CTL activity (Mus musculus [39]): 21 - 40% of interleukin 2

CN(C)c1ncnc2c1ncn2CCCCCCOC(=O)N[C@@H](CCCNC(=N)N)C(=O)O
CTL activity (Mus musculus [2]): 41 - 60% of interleukin 2

CN(C)c1ncnc2c1ncn2CCCCOC(=O)N[C@@H](CCCNC(=N)N)C(=O)O
CTL activity (Mus musculus [40]): 41 - 60% of interleukin 2

N=C(N)NCCCC(NC(=O)OCCCCCn1cnc2c(NN)ncnc21)C(=O)O (single isomer, unassigned)
CTL activity (Mus musculus [41]): ++

N=C(N)NCCCC(NC(=O)OCCCCCn1cnc2cncnc21)C(=O)O (single isomer, unassigned)
CTL activity (Mus musculus [42]): 41 - 60% of interleukin 2

CN(C)c1ncnc2c1ncn2CCCCCOC(=O)NCC(=O)O
CTL activity (Mus musculus [36]): 21 - 40% of interleukin 2

N=C(N)NCCC[C@H](NC(=O)OCCCCCn1cnc2c(N3CCC3)ncnc21)C(=O)O
CTL activity (Mus musculus [39]): 21 - 40% of interleukin 2

CN(C)c1ncnc2c1ncn2CCCCCNC(=O)OCCCCCn1cnc2c(N(C)C)ncnc21
CTL activity (Mus musculus [2]): 41 - 60% of interleukin 2

CN(C)c1ncnc2c1ncn2C[C@H]1CC[C@H](COC(=O)N[C@@H](CCCNC(=N)N)C(=O)O)CC1
CTL activity (Mus musculus [2]): 41 - 60% of interleukin 2

CNc1ncnc2c1ncn2CCCCCOC(=O)NC(CCCNC(=N)N)C(=O)O (single isomer, unassigned)
CTL activity (Mus musculus [43]): 21 - 40% of interleukin 2

N=C(N)NCCCC(NC(=O)OCCCCCn1cnc2c(S)ncnc21)C(=O)O (single isomer, unassigned)
CTL activity (Mus musculus [36]): 21 - 40% of interleukin 2

N=C(N)NCCCC(NC(=O)OCCCCCn1cnc2c(O)ncnc21)C(=O)O (single isomer, unassigned)
CTL activity (Mus musculus [2]): 41 - 60% of interleukin 2
